This passage reports Ki and Ratio Ki results from ChEMBL document CHEMBL2401648, “3-Aryl-3-arylmethoxyazetidines. A new class of high affinity ligands for monoamine transporters” (Bioorg Med Chem Lett, 2013).

Each structure is given as a SMILES string.

In general, Ki refers to the dissociation constant of the complex between target and ligand, obtained from inhibition or displacement. A higher Ki goes with weaker binding.

Common to all, as to format: tissue-based
In assay [1] the target is Sodium-dependent serotonin transporter (Rattus norvegicus, UniProt P31652). The experiment in a line: Displacement of [3H]Citalopram from SERT in Sprague-Dawley rat brain homogenate after 60 mins by scintillation counting analysis. The method in brief:
(§1)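 Competitive binding in rat brain tissue: [3H]citalopram displaced from SERT, [3H]WIN 35,428 displaced from DAT. Ki values are the mean ± SEM of three experiments run in triplicate. Compounds tested mainly as hydrochloride salts, some as oxalate salts.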
Background: In a radioligand displacement assay an active substance lowers the binding of a labelled ligand.

Assay [2] deals with Sodium-dependent dopamine transporter (Rattus norvegicus, UniProt P23977). The experiment in a line: Displacement of [3H]WIN 35,428 from DAT in Sprague-Dawley rat brain homogenate preincubated for 5 mins prior to radioligand addition measured after 1 hr by scintillation counting analysis. In short, it runs like this:
as §1

Another assay is filed under the species Rattus norvegicus. The experiment in a line: Selectivity ratio of Ki for DAT in Sprague-Dawley rat brain homogenate to Ki for SERT in Sprague-Dawley rat brain homogenate. The method in brief:
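Ratio of DAT Ki to SERT Ki. DAT Ki came from [3H]WIN 35,428 displacement and SERT Ki from [3H]citalopram displacement, both in rat brain tissue. Each Ki is the mean ± SEM of three experiments run in triplicate.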

Chain of Sodium-dependent dopamine transporter (P23977 whole entry): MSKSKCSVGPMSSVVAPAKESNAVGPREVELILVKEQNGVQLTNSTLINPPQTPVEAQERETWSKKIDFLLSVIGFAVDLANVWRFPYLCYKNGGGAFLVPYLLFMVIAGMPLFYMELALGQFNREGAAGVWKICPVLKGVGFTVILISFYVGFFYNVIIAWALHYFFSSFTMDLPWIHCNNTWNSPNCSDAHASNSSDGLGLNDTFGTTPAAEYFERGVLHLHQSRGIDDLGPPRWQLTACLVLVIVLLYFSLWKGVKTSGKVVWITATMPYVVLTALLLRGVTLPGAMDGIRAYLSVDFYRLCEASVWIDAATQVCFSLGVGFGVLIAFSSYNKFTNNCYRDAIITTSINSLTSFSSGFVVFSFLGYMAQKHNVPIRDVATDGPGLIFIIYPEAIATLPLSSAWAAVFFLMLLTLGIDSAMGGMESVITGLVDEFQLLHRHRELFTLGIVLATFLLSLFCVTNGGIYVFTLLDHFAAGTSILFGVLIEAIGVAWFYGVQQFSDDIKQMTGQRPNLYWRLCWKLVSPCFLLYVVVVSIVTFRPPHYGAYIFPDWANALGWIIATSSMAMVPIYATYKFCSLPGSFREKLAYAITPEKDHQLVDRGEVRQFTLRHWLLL
Chain of Sodium-dependent serotonin transporter (P31652 whole entry): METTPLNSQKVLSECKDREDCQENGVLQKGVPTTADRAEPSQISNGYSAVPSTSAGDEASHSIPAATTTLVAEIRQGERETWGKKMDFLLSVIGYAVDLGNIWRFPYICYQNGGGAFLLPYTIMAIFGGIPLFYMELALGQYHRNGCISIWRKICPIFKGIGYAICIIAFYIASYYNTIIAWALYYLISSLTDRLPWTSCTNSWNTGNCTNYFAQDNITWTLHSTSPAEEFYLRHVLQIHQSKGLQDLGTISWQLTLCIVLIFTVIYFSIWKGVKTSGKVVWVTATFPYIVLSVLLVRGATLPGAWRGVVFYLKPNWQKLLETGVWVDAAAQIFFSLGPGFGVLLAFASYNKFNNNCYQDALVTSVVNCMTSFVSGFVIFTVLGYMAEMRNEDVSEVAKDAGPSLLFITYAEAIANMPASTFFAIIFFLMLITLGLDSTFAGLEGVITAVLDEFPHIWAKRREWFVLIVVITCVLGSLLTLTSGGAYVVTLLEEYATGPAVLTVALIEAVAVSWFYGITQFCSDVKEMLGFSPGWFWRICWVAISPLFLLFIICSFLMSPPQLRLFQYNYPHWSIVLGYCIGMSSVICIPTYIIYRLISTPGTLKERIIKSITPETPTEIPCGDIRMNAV

Consider `Clc1ccc(COC2(c3ccc(Cl)cc3)CNC2)cc1`, for which the Ki in assay [1] turned out to be 3.5 nM; in assay [2], 3830 nM. In addition, in the assay listed under Rattus norvegicus, the Ratio Ki is 1100.
The corresponding values for `Clc1ccc(C2(OCc3ccc(Cl)c(Cl)c3)CNC2)cc1` are 8.1 nM, 3770 nM and 470.
Turning to `CN1CC(OCc2ccc(Cl)c(Cl)c2)(c2ccccc2)C1`, the affinity in assay [1], expressed as Ki, was 1 nM.
For the molecule `CN1CC(OCc2ccc(Cl)cc2)(c2ccccc2)C1`, the Ki is 4 nM in assay [1] and 3910 nM in assay [2]. For the same molecule, the Ratio Ki in the assay listed under Rattus norvegicus turned out to be 980.
In the same order, the values of `Clc1ccc(C2(OCc3ccccc3)CNC2)cc1` are 825 nM, 3180 nM and 3.9.
In the same order, the values of `c1ccc(COC2(c3ccccc3)CNC2)cc1` are 1230 nM, 4860 nM and 4.
The corresponding values for `CN1CC(OCc2ccc(Cl)cc2)(c2ccc(Cl)c(Cl)c2)C1` are 4.8 nM, 2290 nM and 630.
Consider `Clc1ccc(COC2(c3ccccc3)CNC2)cc1`, for which the Ki in assay [1] was 2590 nM; in assay [2], 3610 nM. For the same molecule, the Ratio Ki in the assay filed under Rattus norvegicus was 1.4.
The corresponding values for `CN1CC(OCc2ccccc2)(c2ccc(Cl)cc2)C1` are 39 nM, 1410 nM and 36.
In the same order, the values of `CN1CC(OCc2ccccc2)(c2ccc(Cl)c(Cl)c2)C1` are 23 nM, 620 nM and 27.
As for `Clc1ccc(COC2(c3ccc(Cl)c(Cl)c3)CNC2)cc1Cl`, the Ki came out at 4.2 nM in assay [1] and 3670 nM in assay [2]. Moreover, in the assay listed under Rattus norvegicus, the Ratio Ki came out at 870.
The corresponding values for `Clc1ccc(COC2(c3ccc(Cl)c(Cl)c3)CNC2)cc1` are 2.9 nM, 3020 nM and 1000.
The corresponding values for `Clc1ccc(C2(OCc3ccccc3)CNC2)cc1Cl` are 208 nM, 1300 nM and 6.3.
In the same order, the values of `Clc1ccc(COC2(c3ccccc3)CNC2)cc1Cl` are 7.3 nM, 2820 nM and 390.
Consider `CN1CC(OCc2ccccc2)(c2ccccc2)C1`, for which the Ki amounted to 73 nM in assay [1] and 1730 nM in assay [2]. For the same molecule, the Ratio Ki in the assay listed under Rattus norvegicus is 24.
The corresponding values for `CN1CC(OCc2ccc(Cl)c(Cl)c2)(c2ccc(Cl)cc2)C1` are 3 nM, 976 nM and 330.
The corresponding values for `CN1CC(OCc2ccc(Cl)cc2)(c2ccc(Cl)cc2)C1` are 7.8 nM, 2030 nM and 490.
The corresponding values for `CN1CC(OCc2ccc(Cl)c(Cl)c2)(c2ccc(Cl)c(Cl)c2)C1` are 1.3 nM, 436 nM and 340.
